The source made the active and inactive calls. The calls are words filed in the database; no cut-off is given here.
Tests used:
[1] = biological target: T1, Mucosa-associated lymphoid tissue lymphoma translocation protein 1 (Homo sapiens, UniProt Q9UDY8); assay: Inhibition of N-terminal his-tagged GCN4 leucine zipper fused human MALT1 […] expressed in Escherichia coli using Ac-LVSR-AMC as substrate by HTS assay
T1 sequence (Q9UDY8 whole entry): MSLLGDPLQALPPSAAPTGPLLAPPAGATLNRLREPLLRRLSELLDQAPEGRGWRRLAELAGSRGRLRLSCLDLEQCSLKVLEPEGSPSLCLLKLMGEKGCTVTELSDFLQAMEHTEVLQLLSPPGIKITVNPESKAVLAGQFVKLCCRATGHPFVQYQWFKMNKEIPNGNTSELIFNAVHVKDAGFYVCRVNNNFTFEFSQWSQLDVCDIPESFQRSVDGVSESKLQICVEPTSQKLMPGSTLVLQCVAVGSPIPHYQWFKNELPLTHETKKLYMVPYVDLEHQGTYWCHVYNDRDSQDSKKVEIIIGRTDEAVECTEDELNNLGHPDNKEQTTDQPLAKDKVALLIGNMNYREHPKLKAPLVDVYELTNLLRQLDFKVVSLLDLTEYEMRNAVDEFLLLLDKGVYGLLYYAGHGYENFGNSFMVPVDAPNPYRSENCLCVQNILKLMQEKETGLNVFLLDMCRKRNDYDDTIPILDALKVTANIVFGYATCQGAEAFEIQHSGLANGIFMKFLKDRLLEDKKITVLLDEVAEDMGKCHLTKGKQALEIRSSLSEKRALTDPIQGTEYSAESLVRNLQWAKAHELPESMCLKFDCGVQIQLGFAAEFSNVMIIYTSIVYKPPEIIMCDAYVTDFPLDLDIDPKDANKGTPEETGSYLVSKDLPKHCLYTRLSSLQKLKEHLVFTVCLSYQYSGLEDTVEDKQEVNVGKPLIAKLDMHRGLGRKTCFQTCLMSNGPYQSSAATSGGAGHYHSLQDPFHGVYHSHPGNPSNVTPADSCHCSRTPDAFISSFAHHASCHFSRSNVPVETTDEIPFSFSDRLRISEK

[2] = Antiproliferative activity against human HBL1 cells assessed as inhibition of cell growth incubated for 72 hrs by Celltiter-Glo luminescent assay; format: functional
Outline: (§1)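 Exponentially growing cells were seeded at 1 × 10⁴ per 100 μL. HBL-1 and TMD8 were kept in RPMI with 10% FBS, 2 mM glutamine and 10 mM HEPES; OCI-LY1 in Iscove's medium with 20% FBS; all at 37 °C and 5% CO2. Cells were exposed to DMSO or 2-fold serial dilutions from 100 μM for 72 h, in triplicate on one plate. CellTiter-Glo luminescence was read after 1 h. Growth inhibition was calculated against control, accounting for initial cell number, and GI50 was fitted.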

[3] = system: TMD8; assay: Antiproliferative activity against human TMD8 cells assessed as inhibition of cell growth incubated for 72 hrs by Celltiter-Glo luminescent assay; format: functional; outline: as §1
[4] = system: OCI-Ly1; assay: Antiproliferative activity against human OCI-Ly1 cells assessed as inhibition of cell growth incubated for 72 hrs by Celltiter-Glo luminescent assay; format: functional; outline: as §1
[5] = Drug concentration in tumor of NCG mouse xenografted with human TMD8 cells at 30 mg/kg/day, ip measured after 13 days; format: ADME, organism-based, Neoplasm; details: time 13 day, read-out: Drug uptake
Outline: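 TMD8 cells (5 × 10⁶) were implanted subcutaneously into the right flank of 6-week-old female NCG mice. At day 10, when tumors were palpable, mice were randomized into groups of eight. Dosing was ip at 30 mg/kg for 13 consecutive days; controls received HPBCD (20% PEG 400) ip. TGI was based on mean tumor weight of treated versus control groups. Intratumoral drug level was measured after 13 days of dosing.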

[6] = system: TMD8; assay: Induction of apoptosis in human TMD8 cells assessed as viable cells at 2 uM measured after 24 hrs by Annexin V-FITC/ Propidium iodide staining based flow cytometry (reference value: 90.8%); format: functional; details: read-out: Activity
[7] = Induction of apoptosis in human HBL1 cells assessed as dead cells at 2 uM measured after 24 hrs by Annexin V-FITC/ Propidium iodide staining based flow cytometry (reference value: 2.32%); format: functional
[8] = system: TMD8; assay: Induction of apoptosis in human TMD8 cells assessed as viable cells at 5 uM measured after 24 hrs by Annexin V-FITC/ Propidium iodide staining based flow cytometry (reference value: 90.8%); format: functional; details: read-out: Activity
[9] = system: TMD8; assay: Induction of apoptosis in human TMD8 cells assessed as viable cells at 10 uM measured after 24 hrs by Annexin V-FITC/ Propidium iodide staining based flow cytometry (reference value: 90.8%); format: functional; details: read-out: Activity
[10] = system: TMD8; assay: Induction of apoptosis in human TMD8 cells assessed as early apoptotic cells at 5 uM measured after 24 hrs by Annexin V-FITC/ Propidium iodide staining based flow cytometry (reference value: 6.97%); format: functional
[11] = system: OCI-Ly1; assay: Induction of apoptosis in human OCI-Ly1 cells assessed as early apoptotic cells at 5 uM measured after 24 hrs by Annexin V-FITC/ Propidium iodide staining based flow cytometry (reference value: 1.29%); format: functional
[12] = system: OCI-Ly1; assay: Induction of apoptosis in human OCI-Ly1 cells assessed as dead cells at 5 uM measured after 24 hrs by Annexin V-FITC/ Propidium iodide staining based flow cytometry (reference value: 0.365%); format: functional
[13] = system: HBL1; assay: Induction of apoptosis in human HBL1 cells assessed as increase in cleaved PARP level measured after 12 hrs by Western blot analysis; format: functional, cell-based
Outline: (§2)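 HBL1, TMD8 or OCI-LY1 cells were exposed to DMSO or compound for 12 h. Cleaved PARP and caspase-3 were probed by western blot with HRP-conjugated secondary antibodies and chemiluminescent detection. Each lane held 20−75 μg total protein.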

[14] = system: OCI-Ly1; assay: Induction of apoptosis in human OCI-Ly1 cells assessed as increase in cleaved PARP level at 2 to 5 uM measured after 12 hrs by Western blot analysis; format: functional, cell-based; details: dose 2-5 µM; outline: as §2
[15] = Cmax in CD-1 mouse at 10 mg/kg, po by LC-MS/MS analysis; format: ADME, organism-based; parameters: route oral, dose 10 mg/kg; details: in vivo
Outline: (§3)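 Compound formulated in 5% DMSO + 5% Tween-80 in 90% saline and given to male ICR (CD-1) mice (n = 9) at 10 mg/kg po, 1 mg/kg ip or 1 mg/kg iv. Blood was drawn via the jugular vein at set time points and held on ice. Plasma was separated by centrifugation and stored at −80 °C before PK parameters were derived.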

[16] = Cmax in CD-1 mouse at 1 mg/kg, ip by LC-MS/MS analysis; format: ADME, organism-based; parameters: route intraperitoneal, dose 1 mg/kg; details: in vivo; outline: as §3
[17] = AUC (0 to t) in CD-1 mouse at 10 mg/kg, po by LC-MS/MS analysis; format: ADME, organism-based; parameters: dose 10 mg/kg; details: in vivo; outline: as §3
[18] = system: TMD8; assay: Antitumor activity against human TMD8 cells xenografted in NCG mouse assessed as tumor growth inhibition at 30 mg/kg/day, ip measured every 2 days for 13 days by caliper method relative to control; format: functional; details: 312 h, time 13 day, read-out: TGI
[19] = Intraperitoneal bioavailability in CD-1 mouse at 1 mg/kg by LC-MS/MS analysis; details: in vivo, ip
[20] = Toxicity in NCG mouse xenografted with human TMD8 cells assessed as body weight loss at 30 mg/kg/day, ip measured for 13 days; details: in vivo, 312 h

Work on `COc1ccc(OC)c(NC(=O)c2sc(=S)n(-c3ccc(C(F)(F)F)cc3)c2NC(=O)CCl)c1` yielded an IC50 [1] of 5.3 µM, a GI50 [2] of 1 µM and a GI50 [3] of 0.4 µM. The GI50 [4] was 10.7 µM, the concentration at 312 h [5] was 1130 ng/g and the viability at 2 µM [6] was 89.4%. The Activity [7] was 1.94%, the viability at 5 µM [8] was 14.8% and the viability at 10 µM [9] was 3.65%. For the same molecule, the Activity [10] was 58.9%, the Activity [11] was 1.6% and the Activity [12] was 0.204%. The Activity [13] was “Dose-Dependent Effect”, the Activity [14] was “inactive” and the Cmax [15] was 1530 ng/mL. The Cmax [16] was 336 ng/mL, the AUC(0-t) [17] was 11200 ng·h/mL and the inhibition in vivo at 30 mg/kg/day [18] was 31%. The bioavailability [19] was 72% and the Activity [20] was “Non-Toxic”.
